Experimental data pooled from the literature.
Compare with care: the assays were run in different laboratories.
Target: Death-associated protein kinase 1 (DAPK1, Homo sapiens, UniProt P53355)

SMILES | observed | action | technique | concentration | quantity | result
CCCS(=O)(=O)Nc1ccc(F)c(C(=O)c2c[nH]c3ncc(-c4ccc(Cl)cc4)cc23)c1F | enzyme activity | inhibitor |  | 1 µM | inhibition | < 10%
O=C(Nc1cccnn1)N1CC(C/C=C/c2cncc(Oc3ccc(C(F)(F)F)cn3)n2)C1 | cell-free assay |  | competition with immobilised ligand | 1 µM | remaining binding | 98%
N#CCCc1ccc2c(c1)-c1[nH]c3ccc([N+](=O)[O-])cc3c1CC(=O)N2 | cell-free assay |  |  | 0.5 µM | remaining signal | 96.5%
CN(C)C1CCN(CC#Cc2nn(C3CCCC3)c3nc(NCc4ccccc4)ncc23)C1 (stereo not shown) | enzyme activity | inhibitor | FRET | 0.1 µM | inhibition | 1%
CC(=O)Nc1c(C(C)=O)c(=O)n(C)c2nc(-c3ccc(Cl)cc3Cl)c(-c3ccc(Cl)cc3)cc12 | cell-free assay |  | competition with immobilised ligand | 1 µM | remaining binding | 100%
Cc1ccc(NC(=O)c2ccc(C)c(C(F)(F)F)c2)cc1C#Cc1nn(C2CCC(O)CC2)c2ncnc(N)c12 (stereo not shown) | cell-free assay |  |  | 10 µM | remaining signal | 97%
Cc1ccc(NC(=O)c2ccc(CN3CCN(C)CC3)cc2)cc1Nc1nc(-c2cccnc2)cs1 | cell-free assay |  |  | 0.5 µM | remaining signal | 97.5%
Cc1noc([C@H]2C[C@@H](c3ccc(C(F)(F)F)cc3)CN(C(=O)N3CCS(=O)(=O)C3)C2)n1 | cell-free assay |  | competition with immobilised ligand | 1 µM | remaining binding | 100%
Cc1ccc(Nc2nccc(N(C)c3ccc4c(C)n(C)nc4c3)n2)cc1S(N)(=O)=O | enzyme activity | inhibitor |  | 10 µM | inhibition | 12%
CN1CC(Oc2cnc(C#N)cc2-c2ccn3nc(NC(=O)C4CC4)cc3c2)C1 | enzyme activity | inhibitor |  | 1 µM | inhibition | 1%
COc1cc(Nc2cnc(C#N)c(O[C@H](C)CN(C)C)n2)ncc1-c1cnn(C)c1 | enzyme activity | inhibitor | radiometric | 10 µM | remaining activity | 98%
CC(C)(C)c1nc2c(s1)c1nc(N)ncc1c1ccc(NS(=O)(=O)c3c(F)cccc3F)c(F)c12 | enzyme activity | inhibitor | radiometric | 1 µM | remaining activity | 79%
Cc1sc(C(=O)NC2COC2)cc1-n1cc(NC(=O)Nc2c(F)cccc2Cl)cn1 | enzyme activity | inhibitor |  | 10 µM | remaining activity | 104%
FC(F)(F)Oc1cccc(-c2cnc3ccc(-c4ccncc4)nn23)c1 | enzyme activity | inhibitor | radiometric | 1 µM | activity vs control | 101%
CS(=O)(=O)NCC[C@H](NC(=O)c1cncc2c1cnn2-c1ccc(F)cc1)c1ccnc(S(C)(=O)=O)c1 | cell-free assay |  | competition with immobilised ligand | 1 µM | remaining binding | 100%
C[S+]([O-])c1ccc(-c2nc(-c3ccncc3)c(-c3ccc(F)cc3)[nH]2)cc1 (stereo not shown) | cell-free assay |  |  | 0.5 µM | remaining signal | 90.3%
CCCCN(CCCC)C(=O)CN1C[C@@H](c2cc(OC)c3c(c2)OCO3)[C@H](C(=O)O)[C@H]1CC(C)(C)CCC | cell-free assay |  | competition with immobilised ligand | 1 µM | remaining binding | 82.8%
CC/C(=N\NC(=O)NCc1cccc(O)c1)c1ccc(O)c(C)c1O | enzyme activity | inhibitor |  | 0.1 µM | inhibition | -1.6%
CNC(=O)c1cc(Oc2ccc(NC(=O)Nc3ccc(Cl)c(C(F)(F)F)c3)cc2)ccn1 | enzyme activity | inhibitor |  | 10 µM | inhibition | 12%
COc1cc(/C=C/C(=O)CC(=O)/C=C/c2ccc(O)c(OC)c2)ccc1O | enzyme activity | inhibitor |  | 1 µM | activity vs control | 93%
O=C1NC(=O)c2cc(Nc3ccc(F)cc3)c(Nc3ccc(F)cc3)cc21 | cell-free assay |  |  | 0.5 µM | remaining signal | 81.3%
COc1cc(-c2cn(C3CCc4ccccc4N(CC(F)(F)F)C3=O)nn2)ccc1-n1ccc(C)n1 (stereo not shown) | cell-free assay |  | competition with immobilised ligand | 1 µM | remaining binding | 79%
Cn1c(=O)n(-c2ccc(C(C)(C)C#N)cc2)c2c3cc(-c4cnc5ccccc5c4)ccc3ncc21 | enzyme activity | inhibitor |  | 10 µM | remaining activity | 107%
CCC(=O)N[C@H]1CC[C@@H](C(=O)N(C)c2ccc(-c3nc4ccccc4o3)cc2)C1 | cell-free assay |  | competition with immobilised ligand | 1 µM | remaining binding | 96%
Cc1cnc(NC2CCOCC2)nc1-n1cnc(C(=O)NC(CN)c2cc(F)cc(Cl)c2)c1 (stereo not shown) | enzyme activity | inhibitor | radiometric | 1 µM | remaining activity | 96%
CCN(CC)c1ccc(C2=NNC(=O)CC2C)cc1[N+](=O)[O-] (stereo not shown) | enzyme activity | inhibitor |  | 10 µM | remaining activity | 105%
CS(=O)(=O)N1CCCC(NC(=O)[C@H](CCC2CCCCC2)NC(=O)c2ccc(CNc3ncnc4c3nnn4-c3ccccc3)cc2)C1 (stereo partly shown) | cell-free assay |  | competition with immobilised ligand | 0.1 µM | remaining binding | 92%
Oc1cccc(-c2nc(N3CCOCC3)c3oc4ncccc4c3n2)c1 | enzyme activity | inhibitor |  | 10 µM | remaining activity | 30%
